ChEMBL document CHEMBL4261643, “Reducing the Lipophilicity of Perfluoroalkyl Groups by CF2-F/CF2-Me or CF3/CH3 Exchange” (J Med Chem, 2018)

Experiments:
[1] = Partition coefficient, log D of the compound at pH 7.4 after 30 mins by shake-flask method; type: physicochemical; settings: octanol/water
Summary of the method: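 Octanol/pH 7.4 buffer shake-flask: compound in buffer plus octanol, shaken 30 min, then centrifuged. The aqueous layer was quantified by LC-UV against the solution before octanol addition to give D7.4. Runs were pools of 10 compounds including three QC compounds (cyclobenzaprine, nicardipine, caffeine).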

[2] = Aqueous solubility of the compound in phosphate buffer at pH 7.4 after 24 hrs by shake-flask method; type: physicochemical
Summary of the method: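 Dried compound equilibrated in aqueous phosphate buffer, pH 7.4, for 24 h at 25 °C. The dissolved portion was separated from the remaining solid and quantified by UPLC/MS/MS. QC samples were included in each run.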

[3] = Fraction unbound in 10% human plasma after 18 hrs by LC-MS/MS analysis; type: ADME, cell-free
Summary of the method: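 Compound from DMSO stock was dialysed against buffer in 10% human plasma on a RED device for 18 h. Plasma and buffer samples were quantified by LC-MS/MS against a 7-point calibration curve in plasma. Samples were generally run in singlicate, in pools of up to 10 compounds. Propranolol, metoprolol and warfarin served as reference compounds in each run.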

[4] = Intrinsic clearance in human liver microsomes preincubated in presence of NADPH for 30 mins and measured up to 30 mins by LC-MS/MS analysis; type: ADME, microsome; settings: read-out: CLH
Summary of the method: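 Compound from DMSO stock was incubated with human liver microsomes plus NADPH at 37 °C. Aliquots taken at 0.7, 5.8, 11.6, 17.2, 22.7 and 30 min were quenched with cold acetonitrile and centrifuged at 4 °C. Substrate loss was measured by LC-MS/MS, and Clint is given in µL/min/mg. Six isoform-specific P450/FMO marker substrates were included in each run.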

[5] = Intrinsic clearance in Han Wistar rat hepatocytes assessed as per million cells preincubated in presence of NADPH for 30 mins and measured up to 120 mins by LC-MS/MS analysis; type: ADME, cell-based, Hepatocyte; settings: read-out: CLH
Summary of the method: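 Cryopreserved Han Wistar rat hepatocytes at 1x10^6 cells/mL were incubated with compound from DMSO stock at 37 °C. Samples were taken at 0.5, 5, 15, 20, 30, 45, 60, 80, 100 and 120 min and quenched with cold acetonitrile. After centrifugation at 4 °C, substrate disappearance was followed by LC-MS/MS. Clint is expressed in µL/min/10^6 cells.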

[6] = biological target: hERG (KCNH2) (Homo sapiens, UniProt Q12809); assay: Inhibition of human ERG at 10 uM relative to cisapride
hERG (KCNH2), sequence (Q12809 whole entry): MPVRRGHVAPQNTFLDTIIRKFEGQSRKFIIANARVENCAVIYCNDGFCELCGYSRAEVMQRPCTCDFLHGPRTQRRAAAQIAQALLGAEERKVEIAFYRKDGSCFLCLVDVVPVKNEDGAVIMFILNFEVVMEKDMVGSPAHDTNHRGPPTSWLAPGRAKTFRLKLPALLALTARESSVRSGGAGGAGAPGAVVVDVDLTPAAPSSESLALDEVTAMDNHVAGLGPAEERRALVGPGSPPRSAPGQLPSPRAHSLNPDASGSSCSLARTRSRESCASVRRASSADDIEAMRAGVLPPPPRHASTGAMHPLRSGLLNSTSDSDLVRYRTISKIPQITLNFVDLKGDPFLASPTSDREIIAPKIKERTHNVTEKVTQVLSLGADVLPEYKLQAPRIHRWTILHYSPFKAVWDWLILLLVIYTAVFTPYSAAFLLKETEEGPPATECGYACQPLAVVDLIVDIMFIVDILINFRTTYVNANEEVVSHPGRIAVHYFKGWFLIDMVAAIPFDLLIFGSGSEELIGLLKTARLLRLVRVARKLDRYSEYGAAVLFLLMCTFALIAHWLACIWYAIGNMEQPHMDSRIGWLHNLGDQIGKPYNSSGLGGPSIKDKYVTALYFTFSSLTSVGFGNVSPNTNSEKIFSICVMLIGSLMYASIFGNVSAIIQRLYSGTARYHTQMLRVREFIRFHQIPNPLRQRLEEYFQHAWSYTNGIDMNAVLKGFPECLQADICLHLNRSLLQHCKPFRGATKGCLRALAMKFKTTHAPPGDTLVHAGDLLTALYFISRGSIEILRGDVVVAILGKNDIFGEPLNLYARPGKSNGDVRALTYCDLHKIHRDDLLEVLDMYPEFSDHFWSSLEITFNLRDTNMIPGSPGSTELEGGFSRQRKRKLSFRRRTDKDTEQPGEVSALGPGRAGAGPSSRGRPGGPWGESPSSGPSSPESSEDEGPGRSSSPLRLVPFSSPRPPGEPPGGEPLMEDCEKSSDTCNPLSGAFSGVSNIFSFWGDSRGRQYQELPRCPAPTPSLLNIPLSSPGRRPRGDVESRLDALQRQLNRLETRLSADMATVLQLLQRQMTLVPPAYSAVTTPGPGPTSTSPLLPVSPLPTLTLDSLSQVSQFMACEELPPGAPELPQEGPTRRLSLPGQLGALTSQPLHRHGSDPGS

Structure (SMILES)	logD at 0.5 h [1]	solubility thermodynamic at 24 h [2] [µM]	fraction unbound at 18 h [3]	microsomal CLint [4] [µL/min/mg]	hepatocyte CLint [5] [µL/min/1e6 cells]	inhibition at 10 µM [6] [%]
CN(C)C(=O)CNCCc1cccc(OCCC(C)(F)F)c1.Cl	1.1	960	0.62	7	34	35
CCCCCOc1cccc(CCNCC(=O)N(C)C)c1.Cl	2.3	779	0.23	29	91	70
CN(C)C(=O)CNCCc1cccc(OCC(F)(F)C(F)(F)C(C)(F)F)c1.Cl	2.2	946	0.25	9	64	63
CCCCOc1cccc(CCNCC(=O)N(C)C)c1.Cl	1.8	782	0.45	13	82	31
CN(C)C(=O)CNCCc1cccc(OCC(F)(F)C(F)(F)C(F)(F)F)c1.Cl	2.5	952	0.2	8	20	57
CN(C)C(=O)CNCCc1cccc(OCC(F)(F)C(F)(F)C(F)(F)C(F)(F)F)c1.Cl	–	955	–	–	–	–
CN(C)C(=O)CNCCc1cccc(OCC(F)(F)C(C)(F)F)c1.Cl	1.6	929	0.51	10	32	41
CN(C)C(=O)CNCCc1cccc(OCCCC(C)(F)F)c1.Cl	1.7	1000	0.49	7	38	45
